For series [1], the target named is T1, Signal transducer and activator of transcription 3 (Mus musculus, UniProt P42227). In words: Inhibition of STAT3 dimerization in mouse NIH3T3 cells expressing v-Src assessed as disruption of STAT3-STAT3: DNA complexation in nucleus after 30 mins by electrophoretic mobility shift assay. It counts as cell-based. An outline of the steps: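 Nuclear extracts from NIH3T3/v-Src (constitutively active STAT3), equal total protein, pre-incubated 30 min at room temperature with increasing compound concentrations, then with radiolabelled hSIE probe; EMSA with densitometry quantification.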
T1 sequence (P42227 whole entry): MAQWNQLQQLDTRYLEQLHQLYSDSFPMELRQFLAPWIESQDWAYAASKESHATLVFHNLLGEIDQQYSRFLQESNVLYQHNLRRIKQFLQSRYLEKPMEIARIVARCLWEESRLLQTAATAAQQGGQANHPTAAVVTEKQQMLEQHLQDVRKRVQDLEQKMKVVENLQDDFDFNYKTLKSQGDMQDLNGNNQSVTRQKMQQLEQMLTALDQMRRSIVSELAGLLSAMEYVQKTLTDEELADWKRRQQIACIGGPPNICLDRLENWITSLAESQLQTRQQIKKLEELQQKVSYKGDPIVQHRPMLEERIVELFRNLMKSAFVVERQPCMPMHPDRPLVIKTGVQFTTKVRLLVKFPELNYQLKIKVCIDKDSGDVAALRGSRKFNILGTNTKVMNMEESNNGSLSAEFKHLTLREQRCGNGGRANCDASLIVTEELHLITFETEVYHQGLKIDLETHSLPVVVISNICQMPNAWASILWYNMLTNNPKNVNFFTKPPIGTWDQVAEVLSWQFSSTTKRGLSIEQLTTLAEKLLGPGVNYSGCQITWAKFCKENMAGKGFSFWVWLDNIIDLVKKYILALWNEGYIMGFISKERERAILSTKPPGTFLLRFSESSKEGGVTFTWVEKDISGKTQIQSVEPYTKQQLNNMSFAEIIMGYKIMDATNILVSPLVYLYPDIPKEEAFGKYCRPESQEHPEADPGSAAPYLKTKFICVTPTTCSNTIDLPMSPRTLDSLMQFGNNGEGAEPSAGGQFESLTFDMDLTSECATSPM
(In EMSA bound probe runs differently from free probe, usually more slowly.)

In series [2] the target is T1, Signal transducer and activator of transcription 3. The series is described as follows: Displacement of 5-carboxyfluorescein-GpYLPQTV-NH2 from mouse recombinant His-tagged STAT3-SH2 domain expressed in Escherichia coli BL21 (DE3) by fluorescence polarization assay. The procedure, abridged:
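His-tagged protein expressed in BL21(DE3), Ni-column purified. STAT3 150 nM incubated with serial inhibitor concentrations 60 min at 30 °C in 50 mM NaCl, 10 mM HEPES, 1 mM EDTA, 0.1% NP-40; 15 min equilibration at room temperature; 10 nM final probe added, 30 min room temperature, then FP read.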
For orientation: In fluorescence polarisation assays a small probe gives low polarisation when free and higher when bound to something large.

Another series has as its system NIH3T3. The series is described as follows: Antiproliferative activity against mouse NIH/3T3 cells assessed as suppression of cell viability at 50 uM after 24 hrs by CyQuant cell viability assay. It counts as functional.
For series [3], the target named is Signal transducer and activator of transcription 3 (Mus musculus) (UniProt P42227). In words: Inhibition of STAT3 dimerization in v-Src transformed mouse NIH3T3 cells assessed as suppression of STAT3-DNA binding activity in nucleus at 100 uM after 24 hrs by electrophoretic mobility shift assay. It counts as cell-based. The procedure, abridged: (§1)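 NIH3T3/v-Src cells treated with 100 μM compound for 6 or 24 h; nuclear extracts then tested for STAT3 DNA binding in vitro with radiolabelled hSIE probe by EMSA.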
Chain of Signal transducer and activator of transcription 3 (Mus musculus) (P42227 whole entry): as above

In a further series the test system is PANC-1. In words: Antiproliferative activity against human PANC1 cells assessed as suppression of cell viability at 50 uM after 24 hrs by CyQuant cell viability assay. The format is functional. The procedure, abridged:
(§2)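 Cancer cells (human breast MDA-MB-231, pancreatic Panc-1, prostate DU-145) treated with a range of inhibitor concentrations, 30–50 μM, for 24 h. Growth and viability read by CyQuant cell proliferation/viability assay.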

For series [4], the target named is T2, Signal transducer and activator of transcription 1 (Mus musculus, UniProt P42225).
T2 sequence (P42225 whole entry): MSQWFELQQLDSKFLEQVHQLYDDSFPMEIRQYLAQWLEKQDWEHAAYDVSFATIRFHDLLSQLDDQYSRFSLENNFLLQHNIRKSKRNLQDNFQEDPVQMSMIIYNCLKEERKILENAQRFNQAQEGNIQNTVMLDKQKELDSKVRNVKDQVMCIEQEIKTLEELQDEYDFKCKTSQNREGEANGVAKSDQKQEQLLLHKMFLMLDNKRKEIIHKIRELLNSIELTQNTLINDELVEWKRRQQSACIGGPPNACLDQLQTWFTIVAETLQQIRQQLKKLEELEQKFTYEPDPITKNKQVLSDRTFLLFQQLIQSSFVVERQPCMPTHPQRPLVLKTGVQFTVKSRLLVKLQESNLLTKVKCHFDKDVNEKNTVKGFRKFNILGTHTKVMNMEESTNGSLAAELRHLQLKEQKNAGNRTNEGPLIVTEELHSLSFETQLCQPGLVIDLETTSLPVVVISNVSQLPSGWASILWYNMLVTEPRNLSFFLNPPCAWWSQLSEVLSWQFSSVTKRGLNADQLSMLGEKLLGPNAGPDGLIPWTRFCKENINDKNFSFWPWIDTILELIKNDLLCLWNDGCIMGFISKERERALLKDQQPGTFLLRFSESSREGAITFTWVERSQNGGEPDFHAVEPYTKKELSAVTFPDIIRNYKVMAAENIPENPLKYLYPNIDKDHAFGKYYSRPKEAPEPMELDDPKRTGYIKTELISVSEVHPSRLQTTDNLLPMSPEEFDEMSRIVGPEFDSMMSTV
The series is described as follows: Displacement of 5-carboxyfluorescein-GpYDKPHVL-NH2 from mouse recombinant His-tagged STAT1-SH2 domain expressed in Escherichia coli BL21 (DE3) by fluorescence polarization assay. An outline of the steps:
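His-tagged protein expressed in BL21(DE3), Ni-column purified. STAT1 80 nM incubated with serial inhibitor concentrations 60 min at 30 °C in 50 mM NaCl, 10 mM HEPES, 1 mM EDTA, 0.1% NP-40; 15 min equilibration at room temperature; 10 nM final probe added, 30 min room temperature, then FP read.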

The next series deals with MDA-MB-468 (human). In words: Antiproliferative activity against human MDA-MB-468 cells assessed as suppression of cell viability at 50 uM after 24 hrs by CyQuant cell viability assay.
A further series deals with Caco-2. The series is described as follows: Apparent permeability across apical to basolateral side in human Caco2 cells at 10 uM at pH 7.4 after 90 mins by LC/MS analysis. It counts as ADME, cell-based. Conditions: caco-2, pH 7.4, […]. For orientation: Passage across Caco-2 layers is used to estimate intestinal permeability.
The test system of another series is DU-145. The series is described as follows: Antiproliferative activity against human DU145 cells assessed as suppression of cell viability at 50 uM after 24 hrs by CyQuant cell viability assay. The format is functional. The procedure, abridged: as §2
Series [5] has as its target T1, Signal transducer and activator of transcription 3. In words: Inhibition of mouse recombinant SH2 domain of His-tagged full-length STAT3 by surface plasmon resonance assay. The procedure, abridged:
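Purified STAT3 captured on a HisCap sensor chip by injecting 50 μg/ml protein; inhibitors at various concentrations in 1X PBS, 0.5% DMSO running buffer passed over chip; association and dissociation rate constants recorded, their ratio taken as KD.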

For series [6], the target named is Signal transducer and activator of transcription 3 (Mus musculus) (UniProt P42227). The series is described as follows: Inhibition of STAT3 dimerization in v-Src transformed mouse NIH3T3 cells assessed as suppression of STAT3-DNA binding activity in nucleus at 100 uM after 6 hrs by electrophoretic mobility shift assay. The format is cell-based. An outline of the steps:
as §1

The test system of the next series is HL-60. The series is described as follows: Antiproliferative activity against human HL60 cells assessed as suppression of cell viability after 24 hrs by CyQuant cell viability assay. It counts as functional, cell-based. Conditions: HL-60, 24 h. An outline of the steps:
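Cells incubated 24 h with a range of inhibitor concentrations; HL-60 cells (no aberrant STAT3 signalling) run as control alongside DU145, Panc-1, NIH3T3/vSrc and breast cancer lines. Viability/growth read by CyQuant assay.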

The nature of series [7]: Metabolic stability in human Caco2 cells at 10 uM at pH 7.4 after 90 mins by LC/MS analysis. The format is ADME, cell-based. Conditions: Caco-2 cells, read-out: Stability. The procedure, abridged: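 Caco-2 monolayers grown on PET membrane inserts (1.0 µm pore) at 75,000 cells/cm² and used on day 25, fully polarized and differentiated. Compound at 10 μM final, non-gradient pH 7.4/7.4, 90 min. Samples analysed by narrow-window mass-extraction LC/QTof-MS for parent-compound peak areas. Percent recovered or transported calculated relative to the initial dosing concentration.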

pIC50, pKd, pKi: −log10 of the molar value. Calls of active or inactive are those of the source. The calls are words filed in the database; no cut-off is given here.

Regarding `CC(C)C[C@H](NC(=O)[C@H](Cc1ccc(OP(=O)(O)O)cc1)NC(=O)c1ccc(C#N)cc1)C(=O)Nc1cc(C(=O)NCc2ccccc2)cc(-c2cccc(C(N)=O)c2)c1`, the pIC50 (commonly −log10 of the IC50, conventionally taken in molar units) in series [1] is 3.73. The pKi (commonly the negative decadic logarithm of the Ki, by convention in mol/L) in series [2] was 4.42.
On to `CC(C)C[C@H](NC(=O)[C@H](Cc1ccc(OP(=O)(O)O)cc1)NC(=O)c1ccc(C#N)cc1)C(=O)Nc1ccc(C(=O)NCc2ccccc2)c(-c2ccc(C(N)=O)cc2)c1`, for which the Activity with NIH3T3, with PANC-1, with MDA-MB-468 (human) and in the series with DU-145 was 50% each time. Further, the result in series [3] was Active. Further, the pIC50 in series [1] was 4.14; in the series on HL-60, < 3.70. The pKi in series [4] was 5.20; in series [2], 5.30. Besides, the Papp (usually the rate of passage across a membrane or cell layer, normalised by area and donor concentration) in the series on Caco-2 was < 0.5 ×10⁻⁶ cm/s. In addition, in [5], the pKd (commonly the negative decadic logarithm of the Kd, by convention in mol/L) is 6.05. For the same compound, in [6], the inhibition – broadly, the share of the control response that was lost under treatment – is > 80%.
Consider `COC(=O)c1ccc(-c2cc(NC(=O)[C@H](CC(C)C)NC(=O)[C@H](Cc3ccc(OP(=O)(O)O)cc3)NC(=O)c3ccc(C#N)cc3)ccc2C(=O)NCc2ccccc2)cc1`, for which, in series [1], the pIC50 was < 3.70. In addition, the pKi in [2] is 4.59.
As to `COC(=O)c1cccc(-c2cc(NC(=O)[C@H](CC(C)C)NC(=O)[C@H](Cc3ccc(OP(=O)(O)O)cc3)NC(=O)c3ccc(C#N)cc3)ccc2C(=O)NCc2ccccc2)c1`, the pIC50 in [1] is 4.40. Also, in [2], the pKi is 5.00.
Take `COC(=O)c1cccc(-c2cc(NC(=O)[C@H](CC(C)C)NC(=O)[C@H](Cc3ccc(OP(=O)(O)O)cc3)NC(=O)c3ccc(C#N)cc3)cc(C(=O)NCc3ccccc3)c2)c1`: in [1], the pIC50 is 4.18. Moreover, in series [2], the pKi was 4.64.
For the compound `CC(C)C[C@H](NC(=O)[C@H](Cc1ccc(O)cc1)NC(=O)c1ccc(C#N)cc1)C(=O)Nc1ccc(C(=O)NCc2ccccc2)c(-c2ccc(C(N)=O)cc2)c1`, the outcome in series [3] and in [6] was Active. The negative logarithm of the IC50 (pIC50) in series [1] is 3.99. Besides, the remaining at […], 10 µM in [7] was found to be 52%. Moreover, in the series on Caco-2, the Papp is > 0.5 ×10⁻⁶ cm/s. The pKd in series [5] is 4.92.
Regarding `CC(C)C[C@H](NC(=O)[C@H](Cc1ccc(OP(=O)(O)O)cc1)NC(=O)c1ccc(C#N)cc1)C(=O)Nc1ccc(C(=O)NCc2ccccc2)c(-c2cccc(C#N)c2)c1`, the pIC50 in series [1] is 4.19. Besides, the pKi in [2] was 4.89.
The like results for `COC(=O)c1ccc(-c2cc(NC(=O)[C@H](CC(C)C)NC(=O)[C@H](Cc3ccc(OP(=O)(O)O)cc3)NC(=O)c3ccc(C#N)cc3)cc(C(=O)NCc3ccccc3)c2)cc1` were, in that order, 3.95 and 4.60.
Taken in the same sequence, the figures for `CC(C)C[C@H](NC(=O)[C@H](Cc1ccc(OP(=O)(O)O)cc1)NC(=O)c1ccc(C#N)cc1)C(=O)Nc1cc(C(=O)NCc2ccccc2)cc(-c2ccc(C#N)cc2)c1` were 4.22 and 4.44.
For the compound `CC(C)C[C@H](NC(=O)[C@H](Cc1ccc(OP(=O)(O)O)cc1)NC(=O)c1ccc(C#N)cc1)C(=O)Nc1cc(C(=O)NCc2ccccc2)cc(-c2ccc(C(N)=O)cc2)c1`, in series [3], the result was Active. Further, the pIC50 in [1] is 5.30. For the same compound, the values for the pKi in [4] and in series [2] were 4.78 and 5.05, respectively. The pKd in series [5] was 6.69. In addition, the inhibition in series [6] was 50%.
For the compound `CC(C)C[C@H](NC(=O)[C@H](Cc1ccc(OP(=O)(O)O)cc1)NC(=O)c1ccc(C#N)cc1)C(=O)Nc1ccc(C(=O)NCc2ccccc2)c(-c2ccc(C#N)cc2)c1`, in series [1], the pIC50 was 4.48. Besides, the pKi in series [2] was 4.96.
The like results for `CC(C)C[C@H](NC(=O)[C@H](Cc1ccc(OP(=O)(O)O)cc1)NC(=O)c1ccc(C#N)cc1)C(=O)Nc1ccc(C(=O)NCc2ccccc2)c(-c2cccc(C(N)=O)c2)c1` were, in that order, 4.21 and 4.82.
On to `CC(C)C[C@H](NC(=O)[C@H](Cc1ccc(OP(=O)(O)O)cc1)NC(=O)c1ccc(C#N)cc1)C(=O)Nc1cc(C(=O)NCc2ccccc2)cc(-c2cccc(C#N)c2)c1`, for which, in series [1], the pIC50 was 4.04. For the same compound, the pKi in series [2] is 4.74.
As to `CC(C)C[C@H](NC(=O)[C@H](Cc1ccc(O)cc1)NC(=O)c1ccc(C#N)cc1)C(=O)Nc1cc(C(=O)NCc2ccccc2)cc(-c2ccc(C(N)=O)cc2)c1`, the result in series [3] and in [6] was inactive. The pIC50 in series [1] was 3.72. In addition, the remaining at […], 10 µM in series [7] amounted to 36%. In addition, in the series with Caco-2, the Papp is reported as > 0.5 ×10⁻⁶ cm/s. Also, in series [5], the negative-log Kd (pKd) was 4.77.

The values are drawn from ChEMBL document CHEMBL1681633, “Design, synthesis, and in vitro characterization of novel hybrid peptidomimetic inhibitors of STAT3 protein” (Bioorg Med Chem, 2011).
